From ChEMBL document CHEMBL4376814, “Novel cyclin-dependent kinase 9 (CDK9) inhibitor with suppression of cancer stemness activity against non-small-cell lung cancer” (Eur J Med Chem, 2019)
Active and inactive are the calls of the source. The calls are words filed in the database; no cut-off is given here.

Experiments:
[1] = target: ALK tyrosine kinase receptor (Homo sapiens) (UniProt Q9UM73); assay: Inhibition of recombinant human ALK (1058 to end residues) at 1 uM using KKKSPGEYVNIEF as substrate measured after 40 mins in presence of [gamma33P]ATP by scintillation counting method relative to control
Chain of ALK tyrosine kinase receptor (Homo sapiens) (Q9UM73 19-1620 limits assumed): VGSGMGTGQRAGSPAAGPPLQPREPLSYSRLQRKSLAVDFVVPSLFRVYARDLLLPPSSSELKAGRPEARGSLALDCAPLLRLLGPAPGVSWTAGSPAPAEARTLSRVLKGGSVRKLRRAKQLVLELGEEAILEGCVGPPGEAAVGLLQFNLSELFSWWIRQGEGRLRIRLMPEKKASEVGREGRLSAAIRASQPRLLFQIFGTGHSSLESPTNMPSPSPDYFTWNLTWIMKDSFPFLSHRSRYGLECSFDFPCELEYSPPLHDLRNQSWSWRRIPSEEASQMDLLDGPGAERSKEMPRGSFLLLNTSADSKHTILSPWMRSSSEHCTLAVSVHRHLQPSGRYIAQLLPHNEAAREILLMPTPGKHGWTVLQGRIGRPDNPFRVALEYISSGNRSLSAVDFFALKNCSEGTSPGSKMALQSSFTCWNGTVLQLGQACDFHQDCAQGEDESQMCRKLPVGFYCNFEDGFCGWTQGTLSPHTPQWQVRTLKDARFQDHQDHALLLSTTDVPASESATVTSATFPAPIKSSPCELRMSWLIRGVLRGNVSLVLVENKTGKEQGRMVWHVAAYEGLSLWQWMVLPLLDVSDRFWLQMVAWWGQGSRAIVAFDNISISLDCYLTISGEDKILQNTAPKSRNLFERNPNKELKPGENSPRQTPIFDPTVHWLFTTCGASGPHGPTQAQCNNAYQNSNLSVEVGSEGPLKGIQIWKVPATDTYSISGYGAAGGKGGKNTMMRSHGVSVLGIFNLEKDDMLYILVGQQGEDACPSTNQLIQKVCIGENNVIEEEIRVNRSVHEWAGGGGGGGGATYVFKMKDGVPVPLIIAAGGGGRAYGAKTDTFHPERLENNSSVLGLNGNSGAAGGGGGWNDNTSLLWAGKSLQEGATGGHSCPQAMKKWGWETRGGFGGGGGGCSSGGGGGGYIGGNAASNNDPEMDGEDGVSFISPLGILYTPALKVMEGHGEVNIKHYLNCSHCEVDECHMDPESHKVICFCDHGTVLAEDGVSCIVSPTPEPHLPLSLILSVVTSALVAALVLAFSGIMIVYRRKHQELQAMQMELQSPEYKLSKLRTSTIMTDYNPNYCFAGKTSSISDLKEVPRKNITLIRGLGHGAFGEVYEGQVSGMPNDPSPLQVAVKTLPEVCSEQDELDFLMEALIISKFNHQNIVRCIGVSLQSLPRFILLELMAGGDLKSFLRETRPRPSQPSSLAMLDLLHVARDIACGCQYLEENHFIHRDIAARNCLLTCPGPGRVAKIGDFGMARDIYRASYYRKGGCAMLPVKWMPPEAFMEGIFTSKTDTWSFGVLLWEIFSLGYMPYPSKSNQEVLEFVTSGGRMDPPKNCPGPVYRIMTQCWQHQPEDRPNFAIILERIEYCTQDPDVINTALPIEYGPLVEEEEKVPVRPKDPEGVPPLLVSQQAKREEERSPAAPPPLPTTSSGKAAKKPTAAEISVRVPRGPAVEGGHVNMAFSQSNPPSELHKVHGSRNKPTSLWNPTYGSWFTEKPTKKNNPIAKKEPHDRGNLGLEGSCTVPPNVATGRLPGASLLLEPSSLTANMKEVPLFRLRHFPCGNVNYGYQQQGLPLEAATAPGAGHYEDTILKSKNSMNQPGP

HepG2 = assay: Antiproliferative activity against human HepG2 cells assessed as inhibition of cell viability at 500 nM after 72 hrs by CCK-8 assay relative to control; assay type: functional; conditions: HepG2, 72 h
Method in brief: (§1)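 Single-concentration viability screen using CCK-8. Cells were seeded at 3000/well and treated for 72 h. A450 read after 1-4 h with reagent. Percent inhibition calculated against untreated control and blank wells as (Ac−As)/(Ac−Ab)×100%.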

[2] = target: Cyclin-dependent kinase-like 3 (Homo sapiens) (UniProt Q8IVW4); assay: Inhibition of human full length recombinant human CDKL3 at 1 uM using RRRFRPASPLRGP as substrate measured after 120 mins in presence of [gamma33P]ATP by scintillation counting method relative to control
[3] = target: Calcium/calmodulin-dependent protein kinase type 1B (Homo sapiens) (UniProt Q6P2M8); assay: Inhibition of full-length recombinant human CaMK1 beta at 1 uM using KKLRRTLSFAEPG as substrate measured after 40 mins in presence of [gamma33P]ATP by scintillation counting method relative to control
Method in brief: (§2)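 Single-point inhibition at 1 µM was measured in the Eurofins KinaseProfiler panel. Values are the mean of two independent experiments.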

[4] = target: Tyrosine-protein kinase JAK3 (Homo sapiens) (UniProt P52333); assay: Inhibition of recombinant human JAK3 (781 to end residues) at 1 uM using GGEEEEYFELVKKKK as substrate measured after 40 mins in presence of [gamma33P]ATP by scintillation counting method relative to control
[5] = target: Cyclin-dependent kinase 9 (Homo sapiens) (UniProt P50750); conditions: 0.25 uM
[6] = target: Activin receptor type-1B (Homo sapiens) (UniProt P36896); assay: Inhibition of recombinant human ALK4 (150 to end residues) at 1 uM using casein as substrate measured after 40 mins in presence of [gamma33P]ATP by scintillation counting method relative to control
[7] = target: Wee1-like protein kinase 2 (Homo sapiens) (UniProt P0C1S8); assay: Inhibition of recombinant full-length human Wee1B at 1 uM using LSNLYHQGKFLQTFCGSPLYRRR as substrate measured after 120 mins in presence of [gamma33P]ATP by scintillation counting method relative to control
[8] = tested on: Proto-oncogene tyrosine-protein kinase Src (Homo sapiens), P12931 [T341M]; assay: Inhibition of recombinant full-length human Src T341M mutant at 1 uM using GGEEEEYFELVKKKK as substrate measured after 40 mins in presence of [gamma33P]ATP by scintillation counting method relative to control
Chain of Proto-oncogene tyrosine-protein kinase Src (Homo sapiens), P12931 [T341M] (P12931 whole entry T341M, looked up, the tested form may be a part): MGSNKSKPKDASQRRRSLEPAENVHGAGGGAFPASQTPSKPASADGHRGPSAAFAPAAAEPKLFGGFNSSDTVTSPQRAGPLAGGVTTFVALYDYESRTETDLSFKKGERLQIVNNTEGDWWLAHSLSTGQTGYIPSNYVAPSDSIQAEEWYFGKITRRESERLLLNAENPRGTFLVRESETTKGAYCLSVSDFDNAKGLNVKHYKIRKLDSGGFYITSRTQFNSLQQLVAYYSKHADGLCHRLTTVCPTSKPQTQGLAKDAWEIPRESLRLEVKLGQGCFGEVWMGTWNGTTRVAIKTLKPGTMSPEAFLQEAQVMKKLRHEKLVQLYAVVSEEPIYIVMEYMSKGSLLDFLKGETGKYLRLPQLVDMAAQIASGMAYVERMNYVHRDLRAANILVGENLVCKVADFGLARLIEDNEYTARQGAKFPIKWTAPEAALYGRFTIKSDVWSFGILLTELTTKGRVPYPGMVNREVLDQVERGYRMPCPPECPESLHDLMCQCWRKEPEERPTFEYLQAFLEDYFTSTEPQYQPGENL

[9] = tested on: Homeodomain-interacting protein kinase 2 (Homo sapiens), Q9H2X6 [UNDEFINED MUTATION]; assay: Inhibition of recombinant human HIPK2 I471N mutant (165 to 564 residues) at 1 uM using myelin basic protein as substrate measured after 40 mins in presence of [gamma33P]ATP by scintillation counting method relative to control
[10] = target: Serine/threonine-protein kinase mTOR (Homo sapiens) (UniProt P42345); assay: Inhibition of recombinant full-length human mTOR at 1 uM after 40 mins in presence of [gamma33P]ATP by scintillation counting method relative to control
[11] = target: 5'-AMP-activated protein kinase catalytic subunit alpha-1 (Homo sapiens) (UniProt Q13131); assay: Inhibition of full length recombinant human AMPK alpha1 at 1 uM using AMARAASAAALARRR as substrate measured after 40 mins in presence of [gamma33P]ATP by scintillation counting method relative to control; method in brief: as §2
[12] = target: Tyrosine-protein kinase SYK (Homo sapiens) (UniProt P43405); assay: Inhibition of recombinant full-length human Syk at 1 uM using poly(Glu, Tyr) 4:1 as substrate measured after 40 mins in presence of [gamma33P]ATP by scintillation counting method relative to control
[13] = target: Inhibitor of nuclear factor kappa-B kinase subunit alpha (Homo sapiens) (UniProt O15111); assay: Inhibition of human full length recombinant IKKalpha at 1 uM using peptide as substrate incubated for 40 mins in presence of [gamma-33P]ATP at Km concentration by radiometric assay relative to control
Chain of Inhibitor of nuclear factor kappa-B kinase subunit alpha (Homo sapiens) (O15111 whole entry, the tested form may be a part): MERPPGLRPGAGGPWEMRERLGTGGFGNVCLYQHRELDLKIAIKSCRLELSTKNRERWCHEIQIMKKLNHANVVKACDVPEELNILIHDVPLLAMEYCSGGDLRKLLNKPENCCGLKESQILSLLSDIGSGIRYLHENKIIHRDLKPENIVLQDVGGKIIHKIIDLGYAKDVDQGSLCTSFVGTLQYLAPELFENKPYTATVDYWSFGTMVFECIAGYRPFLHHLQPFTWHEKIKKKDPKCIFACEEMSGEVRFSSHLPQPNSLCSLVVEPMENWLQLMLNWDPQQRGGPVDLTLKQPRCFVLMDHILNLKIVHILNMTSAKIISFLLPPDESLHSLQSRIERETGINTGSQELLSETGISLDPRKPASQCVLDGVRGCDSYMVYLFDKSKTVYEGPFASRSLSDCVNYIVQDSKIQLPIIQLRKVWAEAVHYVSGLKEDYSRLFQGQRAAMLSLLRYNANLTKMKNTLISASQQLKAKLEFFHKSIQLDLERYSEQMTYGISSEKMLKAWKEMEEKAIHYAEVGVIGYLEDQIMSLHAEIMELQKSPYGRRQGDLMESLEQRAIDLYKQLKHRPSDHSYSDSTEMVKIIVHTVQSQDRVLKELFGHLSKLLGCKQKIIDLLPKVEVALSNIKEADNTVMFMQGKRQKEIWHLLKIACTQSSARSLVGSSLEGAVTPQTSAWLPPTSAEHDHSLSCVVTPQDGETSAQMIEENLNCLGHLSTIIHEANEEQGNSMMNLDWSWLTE

[14] = target: Rho-associated protein kinase 2 (Homo sapiens) (UniProt O75116); assay: Inhibition of human ROCK2 (11 to 552 residues) at 1 uM using KEAKEKRQEQIAKRRRLSSLRASTSKSGGSQK as substrate measured after 40 mins in presence of [gamma33P]ATP by scintillation counting method relative to control
Chain of Rho-associated protein kinase 2 (Homo sapiens) (O75116 whole entry, looked up, the tested form may be a part): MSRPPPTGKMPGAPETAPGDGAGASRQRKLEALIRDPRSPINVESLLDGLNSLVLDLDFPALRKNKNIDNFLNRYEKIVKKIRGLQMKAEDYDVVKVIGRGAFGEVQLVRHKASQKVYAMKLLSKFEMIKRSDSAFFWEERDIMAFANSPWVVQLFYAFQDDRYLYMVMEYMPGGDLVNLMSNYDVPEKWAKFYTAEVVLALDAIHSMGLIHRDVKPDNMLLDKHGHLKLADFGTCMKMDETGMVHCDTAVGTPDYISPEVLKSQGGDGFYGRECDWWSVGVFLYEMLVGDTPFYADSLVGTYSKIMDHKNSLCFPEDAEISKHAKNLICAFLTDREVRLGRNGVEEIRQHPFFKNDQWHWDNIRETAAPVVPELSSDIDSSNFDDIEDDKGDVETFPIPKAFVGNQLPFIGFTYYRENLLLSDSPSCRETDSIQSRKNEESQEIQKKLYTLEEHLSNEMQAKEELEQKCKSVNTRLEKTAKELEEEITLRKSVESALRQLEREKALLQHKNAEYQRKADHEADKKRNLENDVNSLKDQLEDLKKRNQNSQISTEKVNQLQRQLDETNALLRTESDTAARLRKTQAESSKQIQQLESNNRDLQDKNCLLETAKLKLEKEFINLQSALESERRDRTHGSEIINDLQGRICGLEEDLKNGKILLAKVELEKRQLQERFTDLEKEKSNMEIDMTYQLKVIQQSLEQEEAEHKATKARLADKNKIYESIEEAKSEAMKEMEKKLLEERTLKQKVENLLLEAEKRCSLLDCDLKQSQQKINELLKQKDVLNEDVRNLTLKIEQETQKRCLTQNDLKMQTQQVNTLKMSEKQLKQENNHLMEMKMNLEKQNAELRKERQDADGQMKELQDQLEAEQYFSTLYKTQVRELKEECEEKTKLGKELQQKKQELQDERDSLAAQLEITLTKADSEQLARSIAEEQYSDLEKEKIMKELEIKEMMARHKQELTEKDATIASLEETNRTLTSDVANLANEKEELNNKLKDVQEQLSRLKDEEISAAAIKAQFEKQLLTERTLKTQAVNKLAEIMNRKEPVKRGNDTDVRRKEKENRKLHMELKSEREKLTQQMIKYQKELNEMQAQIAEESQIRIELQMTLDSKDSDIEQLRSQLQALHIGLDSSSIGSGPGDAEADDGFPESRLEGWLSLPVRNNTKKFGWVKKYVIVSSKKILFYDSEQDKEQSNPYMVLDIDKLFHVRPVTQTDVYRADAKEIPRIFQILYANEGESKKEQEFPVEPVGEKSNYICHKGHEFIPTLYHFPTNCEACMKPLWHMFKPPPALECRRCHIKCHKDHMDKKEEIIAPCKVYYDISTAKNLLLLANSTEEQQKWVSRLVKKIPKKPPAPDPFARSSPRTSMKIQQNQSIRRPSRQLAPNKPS
Method in brief: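 Percent inhibition at 1 µM was measured by the contract KinaseProfiler service (Eurofins) on the human kinase. Values are the mean of two independent experiments.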

[15] = target: Insulin receptor (Homo sapiens) (UniProt P06213); assay: Inhibition of recombinant human activated IR (1005 to 1310 residues) at 1 uM using KKKSPGEYVNIEFG as substrate measured after 40 mins in presence of [gamma33P]ATP by scintillation counting method relative to control
[16] = target: Wee1-like protein kinase (Homo sapiens) (UniProt P30291); assay: Inhibition of recombinant human Wee1 (214 to end residues) at 1 uM using LSNLYHQGKFLQTFCGSPLYRRR as substrate measured after 40 mins in presence of [gamma33P]ATP by scintillation counting method relative to control
Homo sapiens = species: Homo sapiens; assay: Inhibition of recombinant full-length human PI3K p120gamma R459Q mutant at 1 uM using phosphatidylinositol-4, 5-bisphosphate as substrate measured after 40 mins by fluorescence assay relative to control
MCF7 = assay: Antiproliferative activity against human MCF7 cells assessed as inhibition of cell viability at 10 uM after 72 hrs by CCK-8 assay relative to control; assay type: functional; conditions: MCF7, 72 h; method in brief: as §1
[17] = target: Receptor-interacting serine/threonine-protein kinase 2 (Homo sapiens) (UniProt O43353); assay: Inhibition of human RIPK2 (1 to 299 residues) at 1 uM using myelin basic protein as substrate measured after 120 mins in presence of [gamma33P]ATP by scintillation counting method relative to control
Chain of Receptor-interacting serine/threonine-protein kinase 2 (Homo sapiens) (O43353 whole entry, the tested form may be a part): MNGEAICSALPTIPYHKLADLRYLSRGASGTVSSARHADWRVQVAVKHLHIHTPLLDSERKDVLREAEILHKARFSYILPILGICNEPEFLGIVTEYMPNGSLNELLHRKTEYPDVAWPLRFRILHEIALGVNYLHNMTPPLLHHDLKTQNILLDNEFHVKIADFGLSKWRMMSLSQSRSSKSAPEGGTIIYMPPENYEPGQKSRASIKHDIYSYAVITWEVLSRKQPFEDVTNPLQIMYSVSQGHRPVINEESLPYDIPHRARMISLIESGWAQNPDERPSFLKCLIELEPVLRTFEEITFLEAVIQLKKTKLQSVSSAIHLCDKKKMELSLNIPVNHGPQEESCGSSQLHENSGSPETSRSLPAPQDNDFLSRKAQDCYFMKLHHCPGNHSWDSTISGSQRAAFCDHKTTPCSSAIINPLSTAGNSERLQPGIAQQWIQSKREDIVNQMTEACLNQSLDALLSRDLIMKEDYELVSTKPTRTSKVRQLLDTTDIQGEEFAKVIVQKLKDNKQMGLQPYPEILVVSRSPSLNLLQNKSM
Method in brief: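 Percent inhibition of kinase activity at a single compound concentration, measured by the outsourced Eurofins KinaseProfiler panel. Values are the mean of two independent experiments.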

A549 = assay: Induction of apoptosis in human A549 cells assessed as early apoptotic cells at 0.5 uM after 48 hrs by AnnexinV-FITC/PI staining-based flow cytometric analysis (reference value: 2.91%); assay type: functional
[18] = tested on: PI3-kinase p110-alpha/p85-alpha (Homo sapiens), P27986+P42336 [E545K]; assay: Inhibition of recombinant full-length human PI3K p110alpha/p85alpha E545K mutant at 1 uM using phosphatidylinositol-4, 5-bisphosphate as substrate measured after 40 mins by HTRF assay relative to control; assay type: protein-complex assay

With CN(C)C(=O)c1cc2cnc(Nc3ccc(NC(=O)CCCCCCCN=C=S)cc3)nc2n1C1CCCC1 as the compound, how does the inhibition [1] read?
Its inhibition is -3%.

And the inhibition at 0.5 µM (HepG2)?
Its inhibition at 0.5 µM is 23%.

And the inhibition [2]?
The inhibition was 53%.

What about the inhibition [3] of the same compound?
Its inhibition is 11%.

What about the inhibition [4] of the same compound?
Its inhibition is 83%.

What about the inhibition [5] of the same compound?
Its inhibition is “Active”.

What about the inhibition [6] of the same compound?
Its inhibition is 3%.

And the inhibition [7]?
The inhibition was -1%.

And the inhibition [8]?
Its inhibition is 20%.

And the inhibition [9]?
Its inhibition is 7%.

What about the inhibition [10] of the same compound?
Its inhibition is -1%.

And the inhibition [11]?
The inhibition was 11%.

What about the inhibition [12] of the same compound?
Its inhibition is 22%.

What about the inhibition [13] of the same compound?
The inhibition was -1%.

And the inhibition [14]?
The inhibition was 5%.

And the inhibition [15]?
The inhibition was -7%.

What about the inhibition [16] of the same compound?
The inhibition was 8%.

And the inhibition (Homo sapiens)?
Its inhibition is 14%.

And the inhibition at 10 µM (MCF7)?
Its inhibition at 10 µM is 98%.

What about the inhibition [17] of the same compound?
Its inhibition is 24%.

What about the Activity (A549) of the same compound?
The Activity was 1.26%.

What about the inhibition [18] of the same compound?
The inhibition was 4%.
